Series [1] has as its system Mus musculus. The experiment in a line: Inhibition of LPS-induced serum IL-1beta production in C57BL/6 mouse at 10 mg/kg, ip pretreated before LPS challenge and measured after […] post LPS challenge by ELISA. The format is functional, organism-based.
For series [2], the system named is Mus musculus. The experiment in a line: Inhibition of LPS-induced serum TNFalpha production in C57BL/6 mouse at 10 mg/kg, ip pretreated before LPS challenge and measured after […] post LPS challenge by ELISA. It is filed as functional, organism-based.
Series [3] has as its system Mus musculus. Briefly: Inhibition of LPS-induced serum IL-1beta production in nlrp3-/- C57BL/6 mouse at 10 mg/kg, ip pretreated before LPS challenge and measured after […] post LPS challenge by ELISA. It is filed as functional, organism-based.
Series [4] is described as follows: Toxicity in human hCMEC/D3 cells assessed as reduction in cell viability at 20 uM. It is filed as cell-based. As to conditions: hcmec/d3, 20 µM. An outline of the steps:
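hCMEC/D3 cells (passage 25-35, EGM-2-based media) exposed to compound at 20 μM for 2 h; viability read by Live/Dead staining. Mean ± SEM from 3 independent experiments, ≥triplicates each.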

SMILES strings stand for the structures. Calls of active or inactive are those of the source. No cut-off for these calls is given here.

Data on three molecules can be found in ChEMBL document CHEMBL4414625, “Discovery of Second-Generation NLRP3 Inflammasome Inhibitors: Design, Synthesis, and Biological Characterization” (J Med Chem, 2019).

As to `C#CCNS(=O)(=O)c1ccc(CCN(Cc2cc(Cl)ccc2OCCC)C(=O)Cc2ccsc2)cc1`, the inhibition result in the series on Mus musculus [1] is “Active”. Besides, the inhibition entry with Mus musculus [2] and in the series on Mus musculus [3] was “inactive” each time. Moreover, in series [4], the Activity result was “Non-Toxic”.
`C#CCNS(=O)(=O)c1ccc(CCN(Cc2cc(Cl)ccc2OC)C(=O)C=C)cc1`: the inhibition entry with Mus musculus [1] and in the series with Mus musculus [2] was “Active” throughout.
For `CC(C)(O)c1coc(S(=O)(=O)NC(=O)Nc2c3c(cc4c2CCC4)CCC3)c1`, the inhibition result in the series on Mus musculus [1] is “Active”.
